Each structure is given as a SMILES string. Converted amounts (≈) assume the structure as drawn. The source made the active and inactive calls. The rule behind the calls is not given here.

Experimental findings from ChEMBL document CHEMBL3351780, “Novel hybrids of metronidazole and quinolones: synthesis, bioactive evaluation, cytotoxicity, preliminary antimicrobial mechanism and effect of metal ions on their transportation by human serum albumin” (Eur J Med Chem, 2014) are described below.

For one series, the system named is Pichia norvegensis. The experiment in a line: Antifungal activity against Candida mycoderma after 24 hrs by microbroth dilution method. It counts as functional. (In general: Dilution methods test growth across graded concentrations, often in twofold steps.)
The test system of another series is Aspergillus flavus. The experiment in a line: Antifungal activity against Aspergillus flavus ATCC 96918 after 24 hrs by microbroth dilution method.
Series [1] is described as follows: Antibacterial activity against Eberthella typhosa by two-fold serial dilution method. Format: functional. The essentials: (§1)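 MIC read as the lowest concentration giving complete growth inhibition. Two-fold serial dilutions were made in 96-well plates following NCCLS, giving a series down to 0.5 µg/mL (…32, 16, 8, 4, 2, 1, 0.5). Plates were inoculated and incubated at 37 °C for 24 h. A DMSO-with-inoculum control without drug was included. Growth was monitored visually and spectrophotometrically, in triplicate.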

Another series has as its system Bacillus spizizenii. The experiment in a line: Antibacterial activity against Bacillus subtilis ATCC 6633 by two-fold serial dilution method. It counts as functional. The method, boiled down:
(§2)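 Standard two-fold serial dilution in 96-well microtest plates following NCCLS. Top dilutions printed as 32, 16, 8, 4, 2, 1, 0.5 ug/mL. Wells inoculated and held at 37 °C for 24 h. Growth judged visually and by spectrophotometer, in triplicate. MIC is the lowest concentration giving complete growth inhibition.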

A further series deals with Cyberlindnera jadinii. The experiment in a line: Antifungal activity against Candida utilis after 24 hrs by microbroth dilution method. To be noted: Williopsis jadinii. It counts as functional. The method, boiled down: (§3)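 Spore suspension prepared in sterile distilled water from one-day-old cultures on Sabouraud agar, final 1-5 x 10^3 spores/mL. Compounds were serially diluted in RPMI 1640 to give eleven dilutions. Incubation at 35 °C for 24 h. Growth read visually and spectrophotometrically, in triplicate. MIC is the lowest concentration with complete inhibition.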

Series [2] concerns Staphylococcus aureus. The experiment in a line: Antibacterial activity against methicillin-resistant Staphylococcus aureus N315 by two-fold serial dilution method. Format: functional. The method, boiled down: as §1
Series [3] is described as follows: Octanol-water partition co-efficient, log P of the compound by shake flask method. Format: physicochemical.
In another series the test system is Candida albicans. The experiment in a line: Antifungal activity against Candida albicans ATCC 76615 after 24 hrs by microbroth dilution method. It counts as functional. The conditions noted are these: ATCC 76615, 24 h. The method, boiled down:
as §3

In the next series the test system is Micrococcus luteus. The experiment in a line: Antibacterial activity against Micrococcus luteus by two-fold serial dilution method. It counts as functional. The method, boiled down:
as §2

The subject of another series is Escherichia coli. The experiment in a line: Antibacterial activity against Escherichia coli DH52 by two-fold serial dilution method. Format: functional. The method, boiled down: as §2
For series [4], the system named is Staphylococcus aureus. The experiment in a line: Antibacterial activity against Staphylococcus aureus ATCC 25923 by two-fold serial dilution method. Format: functional. The essentials:
as §2

The test system of the next series is Pseudomonas aeruginosa. The experiment in a line: Antibacterial activity against Pseudomonas aeruginosa by two-fold serial dilution method. Format: functional. The essentials: as §2
For another series, the system named is Saccharomyces cerevisiae. The experiment in a line: Antifungal activity against Saccharomyces cerevisiae after 24 hrs by microbroth dilution method. It counts as functional. The method, boiled down: as §3
A short description of series [5]: Dissociation constant, pKa of the compound by UV-spectroscopy. It counts as physicochemical. The essentials: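 DMSO stock at 4.0 × 10^-3 mol/L added to 2 mL of buffer, then shaken 10 min at room temperature. Buffers were acetate (pH 4.0–5.0), MES (5.5–6.5), HEPES (7.0–8.0) and CHES (8.5–9.4), each from 500 mM stocks. Scans ran 210–400 nm and were normalized. Absolute differences from the acid spectrum were summed at 244 and 308 nm, plotted against pH and fitted to obtain pKa.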

Series [6] can be described thus: Aqueous solubility of the compound by UV-spectrophotometry. It counts as physicochemical.
The subject of a further series is Streptococcus pneumoniae. The experiment in a line: Antibacterial activity against Streptococcus pneumoniae by two-fold serial dilution method. It counts as functional. The method, boiled down: as §2
A short description of series [7]: Cytotoxicity against human A549 cells assessed as cell viability at 256 ug/ml after 24 hrs by CCK-8 assay. Format: cell-based. To be noted: read-out: Activity. The method, boiled down: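 A549 cells were plated and allowed to attach for 24 h, then medium with the compound was added. The compound came from DMSO stocks diluted in medium to 8, 16, 32, 64, 128 and 256 µg/mL. Cells were kept at 37 °C in 5% CO2. Viability was read by CCK-8 absorbance at 450 nm against a drug-free control, three replicates.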

For another series, the system named is Shigella dysenteriae. The experiment in a line: Antibacterial activity against Shigella dysenteriae by two-fold serial dilution method. Format: functional. The essentials:
as §1

Another series relates to Calf thymus DNA. The experiment in a line: Binding affinity to calf thymus DNA by UV-vis spectroscopy. To be noted: Bos taurus. Format: nucleic-acid assay. The essentials: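 Calf thymus DNA held at a fixed concentration and titrated with increasing amounts of the compound. UV-vis absorption spectra were recorded at room temperature in 1.0 cm quartz cells, following the DNA band at 260 nm.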

In general, MIC refers to the lowest concentration that inhibits growth of the organism. Lower therefore signals a more susceptible organism. With `CCOC(=O)c1cn(CC2CO2)c2c(F)cccc2c1=O` (racemic), the minimum inhibitory concentration (MIC) with Pichia norvegensis turned out to be 64 µg/mL (≈ 220 µM); against Aspergillus flavus, 512 µg/mL (≈ 1760 µM); in series [1], 2 µg/mL (≈ 6.87 µM); with Bacillus spizizenii it was 32 µg/mL (≈ 110 µM); in the series on Cyberlindnera jadinii it was 512 µg/mL (≈ 1760 µM).
As a reminder, the logP is the decadic logarithm of the partition coefficient of the neutral form, usually between octanol and water. A low value points to a more hydrophilic compound. As a reminder, the pKa is the pH at which an ionisable group is half protonated. Usually solubility stands for the concentration that dissolves in the medium under given conditions. Turning to `Cc1ccc2c(c1)c(=O)c(C(=O)O)cn2CC(O)Cn1c([N+](=O)[O-])cnc1C` (stereo unspecified), the minimal inhibitory concentration (MIC) in the series with Pichia norvegensis is 256 µg/mL (≈ 663 µM); against Staphylococcus aureus [2], 4 µg/mL (≈ 10.4 µM); in series [1], 8 µg/mL (≈ 20.7 µM); against Candida albicans, 16 µg/mL (≈ 41.4 µM); against Bacillus spizizenii it was 8 µg/mL (≈ 20.7 µM); against Micrococcus luteus, 1 µg/mL (≈ 2.59 µM). In addition, the MIC in the series on Escherichia coli is 1 µg/mL (≈ 2.59 µM); in the series on Staphylococcus aureus [4], 8 µg/mL (≈ 20.7 µM); against Pseudomonas aeruginosa it was 2 µg/mL (≈ 5.18 µM); in the series with Saccharomyces cerevisiae, 2 µg/mL (≈ 5.18 µM); with Streptococcus pneumoniae, 4 µg/mL (≈ 10.4 µM); against Cyberlindnera jadinii, 512 µg/mL (≈ 1330 µM). In the series on Shigella dysenteriae, this molecule showed a minimal inhibitory concentration (MIC) of 8 µg/mL (≈ 20.7 µM). The same molecule came in with a logP in series [3] of -0.03. In addition, the pKa in series [5] was 6.43. The solubility in series [6] came out at 390 µg/mL (≈ 1010 µM). Further, the viability at 24 h, 256 ug/ml in series [7] was over 83%.
Turning to `CCOC(=O)c1cn(CC2CO2)c2cc(C(F)(F)F)ccc2c1=O` (racemic), the MIC was 32 µg/mL (≈ 93.8 µM) in the series on Pichia norvegensis; 512 µg/mL (≈ 1500 µM) with Aspergillus flavus; 2 µg/mL (≈ 5.86 µM) in series [1]; 31 µg/mL (≈ 90.8 µM) in the series with Bacillus spizizenii; 512 µg/mL (≈ 1500 µM) in the series with Cyberlindnera jadinii.
Consider `CCn1cc(C(=O)O)c(=O)c2cc(F)c(N3CCNCC3)cc21` [NORFLOXACIN], for which the result in the series with Calf thymus DNA was Active. For the same molecule, the minimal inhibitory concentration (MIC) in series [1] was 4 µg/mL (≈ 12.5 µM); against Bacillus spizizenii, 1 µg/mL (≈ 3.13 µM); in the series on Streptococcus pneumoniae it was 1 µg/mL (≈ 3.13 µM).
